Values belong to the compound of their own block, whether it stands above or below them. Active and inactive are the calls of the source. No cut-off for these calls is given here.
What was measured:
[1] = target: T1, Fucose-binding lectin PA-IIL (Pseudomonas aeruginosa (strain ATCC 15692 / DSM 22644 / CIP 104116 / JCM14847 / LMG 12228 / 1C / PRS 101 / PAO1), UniProt Q9HYN5); test: Inhibition of N-(fluorescein-5-yl)-N'-(alpha-L-fucopyranosyl ethylen)thiocarbamide binding to Pseudomonas aeruginosa PAO1 LecB incubated for 22 to 24 hrs by fluorescence polarization assay
Target sequence in this assay (Q9HYN5 whole entry): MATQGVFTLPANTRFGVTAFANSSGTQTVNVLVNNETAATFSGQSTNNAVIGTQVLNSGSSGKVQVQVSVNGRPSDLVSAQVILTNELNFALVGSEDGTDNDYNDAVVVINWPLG

[2] = target: T1, Fucose-binding lectin PA-IIL; test: Inhibition of N-(fluorescein-5-yl)-N'-(alpha-L-fucopyranosyl ethylen)thiocarbamide binding to Pseudomonas aeruginosa PA14 LecB incubated for 22 to 24 hrs by fluorescence polarization assay
Target sequence in this assay (Q9HYN5 1-115): as the sequence (Q9HYN5 whole entry) above

[3] = Protein binding in CD1 mouse plasma after 2 hrs by HPLC analysis relative to control; assay type: ADME, cell-free; details: for fraction unbound at 2 h: CD1, mouse, read-out: PPB; for PPB: mouse, 2 h
How it was run: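 Rapid equilibrium dialysis with compound at 100 µM final in pooled CD-1 mouse plasma, naproxen as control. Incubated 37 °C for 2 h at 800 rpm. Samples matrix-matched, extracted with cold MeCN/H2O (90:10) containing caffeine internal standard, and quantified by HPLC-MS/MS. %free = buffer/plasma chamber concentration × 100; %bound = 100 − %free.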

[4] = Half life in CD1 mouse plasma at 10 mg/kg, po or ip after 24 hrs; assay type: ADME, organism-based
[5] = Solubility of compound in TBS/Ca containing 1% DMSO at 1 mM; details: 1000 µM
[6] = Intrinsic clearance in C57BL/6J mouse liver microsomes at 1 uM preincubated for 10 mins followed by NADPH addition and measured up to 45 mins by LC-MS/MS analysis; assay type: ADME, Microsome; details: 0.75 h
How it was run: (§1)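 Compound at 1 µM in 0.1 M phosphate buffer pH 7.4 with liver microsomes at 0.5 mg/mL. Preincubated 10 min, then started with an NADPH regenerating system. Sampled at 1–45 min at 37 °C and quenched in MeCN with internal standard. Supernatant analyzed by LC-MS/MS. CLint = −slope of ln(peak area ratio) vs time × 1000/protein concentration. CYP marker substrates served as quality control.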

[7] = Intrinsic clearance in human liver microsomes at 1 uM preincubated for 10 mins followed by NADPH addition and measured up to 45 mins by LC-MS/MS analysis; assay type: ADME, Microsome; details: 0.75 h; how it was run: as §1
[8] = Stability in mouse plasma at 25 uM measured up to 120 mins by HPLC-MS analysis; assay type: ADME, cell-free; details: 2 h
How it was run: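 Compound from DMSO added to mouse plasma (pH 7.4, 37 °C) at 25 µM final. Incubated 0, 15, 30, 60, 90 and 120 min at 37 °C. Aliquots extracted with methanol containing internal standard and analyzed by HPLC-MS, normalized to internal standard and time 0. Procaine and propoxycaine served as unstable controls, procainamide (250 µM) as stable control. At least three independent repeats.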

HepG2 [9] = test: Cytotoxicity against human HepG2 cells assessed as reduction in cell viability up to 100 uM after 24 hrs by MTT assay; assay type: cell-based; details: hepg2, 24 h
How it was run: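 Hep G2 cells grown in DMEM with 10% heat-inactivated FCS at 37 °C, 5% CO2, seeded and grown to 75% confluency. Exposed to 0.01–100 µM compound (DMSO stock diluted in PBS, final DMSO 0.1%) for 24 h. Washed, then MTT at 1 mg/mL final for 3 h. Solubilized in 0.04 M HCl/2-propanol, read at 560 nm with 670 nm reference. Normalized as (A−B)/(C−B), with B the Triton X-100 (0.5%) control and C the vehicle control. At least three assays.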

Pseudomonas aeruginosa [10] = test: Antibacterial activity against Pseudomonas aeruginosa PA14 transfected with pMP7605 plasmid at 100 uM after 23 hrs by fluorescence based confocal light microscopic analysis; assay type: functional, organism-based
Pseudomonas aeruginosa [11] = test: Antibiofilm activity against Pseudomonas aeruginosa PA14 transfected with pMP7605 plasmid at 100 uM after 48 hrs by fluorescence based confocal light microscopic analysis relative to control; assay type: functional; details: PA14, 48 h
How it was run: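 P. aeruginosa PA14 wild type carrying the mCherry plasmid pMP7605 was grown overnight in LB at 37 °C, then diluted to OD600 0.02 in M63 minimal medium. Compound (100 µM final, from DMSO stock) was added and cultures incubated 48 h at 30 °C. Biofilm biomass was quantified by confocal laser scanning microscopy versus DMSO control; means ± SD of three independent assays, Student's t test.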

HepG2 [12] = test: Cytotoxicity against human HepG2 cells assessed as cell viability at 100 uM after 24 hrs by MTT assay relative to control; assay type: cell-based; details: hepg2, 24 h
How it was run: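 Hep G2 cells in DMEM + 10% FCS were grown to 75% confluency, then exposed to compound (0.01–100 µM, 0.1% DMSO final) for 24 h at 37 °C, 5% CO2. MTT was added at 1 mg/mL final for 3 h and solubilised in 0.04 M HCl/2-propanol; A560 read with 670 nm reference. Normalised (A−B)/(C−B) to 0.5% Triton X-100 and vehicle controls; SD of ≥3 assays.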

SMILES: C[C@@H]1O[C@H](CNC(=O)c2ccccc2)[C@@H](O)[C@H](O)[C@@H]1O
IC50 [1]: 8730 nM
IC50 [2]: 3540 nM

fraction unbound at 2 h [3]: 0.3 to 0.4
SMILES: CO[C@H]1O[C@H](CNS(=O)(=O)c2cccs2)[C@@H](O)[C@H](O)[C@@H]1O

PPB [3]: 73%
half-life [4]: 17 min
SMILES: Cc1cc(C)c(S(=O)(=O)NC[C@H]2O[C@@H](C)[C@@H](O)[C@@H](O)[C@@H]2O)c(C)c1

solubility [5]: Insoluble
SMILES: C[C@@H]1O[C@H](CNC(=O)c2ccc(-c3ccccc3)s2)[C@@H](O)[C@H](O)[C@@H]1O

PPB [3]: 81%
half-life [4]: 34 min
SMILES: C[C@@H]1O[C@H](CNS(=O)(=O)c2cccs2)[C@@H](O)[C@H](O)[C@@H]1O

SMILES: C[C@@H]1O[C@H](CNS(=O)(=O)c2ccn(C)n2)[C@@H](O)[C@H](O)[C@@H]1O
IC50 [1]: 7010 nM
IC50 [2]: 730 nM

SMILES: COc1ccc(C#Cc2ccc(S(=O)(=O)NC[C@H]3O[C@@H](C)[C@@H](O)[C@@H](O)[C@@H]3O)s2)cc1
IC50 [1]: 1750 nM
IC50 [2]: 280 nM

SMILES: C[C@@H]1O[C@H](CNS(=O)(=O)c2ccc(/C=C\c3ccccc3)s2)[C@@H](O)[C@H](O)[C@@H]1O
IC50 [1]: 2320 nM
IC50 [2]: 440 nM

Intrinsic clearance (CLint) [6]: < 10 µL/min/mg
Intrinsic clearance (CLint) [7]: < 10 µL/min/mg
Stability [8]: Stable
SMILES: C[C@@H]1O[C@H](CNS(=O)(=O)c2cc(Cl)c(Cl)s2)[C@@H](O)[C@H](O)[C@@H]1O
Activity (HepG2 [9]): Non-Toxic

SMILES: Cc1ccsc1S(=O)(=O)NC[C@H]1O[C@@H](C)[C@@H](O)[C@@H](O)[C@@H]1O
IC50 [1]: 1320 nM
IC50 [2]: 200 nM

SMILES: Cc1cccc(C#Cc2ccc(S(=O)(=O)NC[C@H]3O[C@@H](C)[C@@H](O)[C@@H](O)[C@@H]3O)s2)c1
IC50 [1]: 1720 nM
IC50 [2]: 300 nM

SMILES: C[C@@H]1O[C@H](CNS(=O)(=O)c2ccsc2)[C@@H](O)[C@H](O)[C@@H]1O
IC50 [1]: 1850 nM
IC50 [2]: 590 nM

SMILES: Cc1ccc(S(=O)(=O)NC[C@H]2O[C@@H](C)[C@@H](O)[C@@H](O)[C@@H]2O)s1
IC50 [1]: 3530 nM
IC50 [2]: 560 nM
Intrinsic clearance (CLint) [6]: 10 µL/min/mg
Intrinsic clearance (CLint) [7]: < 10 µL/min/mg
Stability [8]: Stable
Activity (HepG2 [9]): Non-Toxic
fraction unbound at 2 h [3]: 0.3 to 0.4

SMILES: Cc1cc(S(=O)(=O)NC[C@H]2O[C@@H](C)[C@@H](O)[C@@H](O)[C@@H]2O)c(C(F)(F)F)o1
IC50 [1]: 3470 nM
IC50 [2]: 460 nM

SMILES: Cc1ccc(C#Cc2ccc(S(=O)(=O)NC[C@H]3O[C@@H](C)[C@@H](O)[C@@H](O)[C@@H]3O)s2)cc1
IC50 [1]: 1720 nM
IC50 [2]: 350 nM

SMILES: Cc1ccccc1C#Cc1ccc(S(=O)(=O)NC[C@H]2O[C@@H](C)[C@@H](O)[C@@H](O)[C@@H]2O)s1
IC50 [1]: 1620 nM
IC50 [2]: 270 nM

SMILES: C[C@@H]1O[C@H](CNS(=O)(=O)c2ccc(C#Cc3ccccc3)s2)[C@@H](O)[C@H](O)[C@@H]1O
Activity (Pseudomonas aeruginosa [10]): inactive
inhibition at 100 µM (Pseudomonas aeruginosa [11]): > 90%
Intrinsic clearance (CLint) [6]: < 10 µL/min/mg
Intrinsic clearance (CLint) [7]: < 10 µL/min/mg
Stability [8]: Stable
Activity (HepG2 [12]): 64%
fraction unbound at 2 h [3]: 0.3 to 0.4

SMILES: Cc1csc(S(=O)(=O)NC[C@H]2O[C@@H](C)[C@@H](O)[C@@H](O)[C@@H]2O)c1
IC50 [1]: 2550 nM
IC50 [2]: 320 nM

SMILES: C[C@@H]1O[C@H](CNC(=O)c2cc3ccccc3o2)[C@@H](O)[C@H](O)[C@@H]1O
IC50 [1]: 10200 nM
IC50 [2]: 2410 nM

SMILES: Cc1cc(S(=O)(=O)NC[C@H]2O[C@@H](C)[C@@H](O)[C@@H](O)[C@@H]2O)c(C)s1
Activity (Pseudomonas aeruginosa [10]): inactive
inhibition at 100 µM (Pseudomonas aeruginosa [11]): > 80%
Intrinsic clearance (CLint) [6]: < 10 µL/min/mg
Intrinsic clearance (CLint) [7]: < 10 µL/min/mg
Stability [8]: Stable
Activity (HepG2 [9]): Non-Toxic
fraction unbound at 2 h [3]: 0.3 to 0.4

Intrinsic clearance (CLint) [6]: < 10 µL/min/mg
Intrinsic clearance (CLint) [7]: < 10 µL/min/mg
Stability [8]: Stable
fraction unbound at 2 h [3]: 0.3 to 0.4
SMILES: Cc1oncc1S(=O)(=O)NC[C@H]1O[C@@H](C)[C@@H](O)[C@@H](O)[C@@H]1O
Activity (HepG2 [9]): Non-Toxic

SMILES: CCc1ccc(S(=O)(=O)NC[C@H]2O[C@@H](C)[C@@H](O)[C@@H](O)[C@@H]2O)s1
IC50 [1]: 4020 nM
IC50 [2]: 380 nM

SMILES: C[C@@H]1O[C@H](CNS(=O)(=O)c2ccco2)[C@@H](O)[C@H](O)[C@@H]1O
IC50 [1]: 3150 nM
IC50 [2]: 460 nM

SMILES: C[C@@H]1O[C@H](CNS(=O)(=O)c2ccc(C#CCCc3ccccc3)s2)[C@@H](O)[C@H](O)[C@@H]1O
IC50 [1]: 3130 nM
IC50 [2]: 400 nM

SMILES: C[C@@H]1O[C@H](CNS(=O)(=O)c2ccc(Br)s2)[C@@H](O)[C@H](O)[C@@H]1O
IC50 [1]: 3310 nM
IC50 [2]: 570 nM

fraction unbound at 2 h [3]: 0.3 to 0.4
SMILES: CO[C@H]1O[C@H](CNS(=O)(=O)c2c(C)cc(C)cc2C)[C@@H](O)[C@H](O)[C@@H]1O

Reference: ChEMBL document CHEMBL4321818, “Anti-biofilm Agents against Pseudomonas aeruginosa: A Structure-Activity Relationship Study of C-Glycosidic LecB Inhibitors” (J Med Chem, 2019)
